pKi: −log10 of the molar value. Numbered stars: 1 amine (or outer) side, 2 acyl side, 3 side chain; on linkers, the order of the positions; unused ones are H or OH. Bridge positions count the residues as written; N and C are the ends. Square brackets hold non-standard residues; d marks the D form. Peptide text beside a SMILES is read from it. * marks the point of attachment. Tic(7-O(CH2)6CO) = O=C([C@@H]1Cc2ccc(OCCCCCCC(=O)[*:3])cc2CN1[*:1])[*:2]; X1 = CCCC(N[*:1])C(=O)C(=O)[*:2]; Chg = N[C@H](C(=O)O)C1CCCCC1; Phg = N[C@H](C(=O)O)c1ccccc1; OtBu = CC(C)(C)O*
Experiments:
NS3 = NS3 (Hepatitis C virus, UniProt A3EZJ3); assay: Inhibition of HCV NS3 protease; parameters: species or system Hepacivirus hominis
Sequence of NS3 (A3EZJ3 whole entry): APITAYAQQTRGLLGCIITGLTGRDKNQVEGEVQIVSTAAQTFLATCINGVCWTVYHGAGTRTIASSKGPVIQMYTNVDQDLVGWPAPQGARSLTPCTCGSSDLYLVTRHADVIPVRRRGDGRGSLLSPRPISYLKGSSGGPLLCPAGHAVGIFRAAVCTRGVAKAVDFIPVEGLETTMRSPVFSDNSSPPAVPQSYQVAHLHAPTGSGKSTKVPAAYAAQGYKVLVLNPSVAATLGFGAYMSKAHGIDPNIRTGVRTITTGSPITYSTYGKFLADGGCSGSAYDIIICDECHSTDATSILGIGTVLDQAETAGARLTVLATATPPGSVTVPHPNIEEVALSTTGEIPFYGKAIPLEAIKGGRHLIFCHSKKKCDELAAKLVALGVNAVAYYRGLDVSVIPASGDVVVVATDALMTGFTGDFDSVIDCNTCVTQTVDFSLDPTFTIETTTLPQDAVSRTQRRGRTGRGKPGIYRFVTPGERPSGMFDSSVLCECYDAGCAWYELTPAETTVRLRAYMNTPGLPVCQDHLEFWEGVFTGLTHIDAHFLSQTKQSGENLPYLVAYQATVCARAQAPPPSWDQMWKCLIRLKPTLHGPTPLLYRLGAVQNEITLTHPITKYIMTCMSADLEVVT
How it was run: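 Continuous spectrophotometric assay with NS4A-tethered single-chain NS3 serine protease, following cleavage of chromogenic ester substrates. Inhibition constants (Ki*) were determined. Compounds were tested as a mixture of two P1 diastereomers because pure P1 isomers racemized extensively under the assay conditions.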

[1] = AUC in rat administered po; assay type: ADME, organism-based; conditions: plasma
[2] = AUC in rat administered sc; assay type: ADME, organism-based; conditions: plasma
[3] = Oral bioavailability in rat; assay type: ADME, organism-based; conditions: in vivo

pKi (NS3) | AUC [1] | AUC [2] | bioavailability [3] | Structure (SMILES)
6.59 | – | – | – | CCCC(NC(=O)[C@@H]1Cc2ccc3cc2CN1C(=O)[C@H](C1CCCCC1)NC(=O)CCCCCCO3)C(=O)C(=O)NCC(=O)N[C@H](C(=O)OC(C)(C)C)c1ccccc1 (stereo not given in full) ([Chg][Tic(7-O(CH2)6CO)][X1]G[Phg]-OtBu; lactam N-2)
5.52 | – | – | – | CCCC(NC(=O)[C@@H]1Cc2ccc3cc2CN1C(=O)[C@H](C1CCCCC1)NC(=O)CCCCCCO3)C(=O)C(=O)NCC(=O)O (stereo not given in full)
5.77 | – | – | – | CCCC(NC(=O)[C@@H]1Cc2ccc3cc2CN1C(=O)[C@H](C1CCCCC1)NC(=O)CCCCCCO3)C(=O)C(=O)NCC(=O)OCc1ccccc1 (stereo not given in full)
7.82 | – | – | – | CCCC(NC(=O)[C@@H]1Cc2ccc3cc2CN1C(=O)[C@H](C1CCCCC1)NC(=O)CCCCCCO3)C(=O)C(=O)NCC(=O)N[C@H](C(=O)O)c1ccccc1 (stereo not given in full) ([Chg][Tic(7-O(CH2)6CO)][X1]G[Phg]-OH; lactam N-2)
5.70 | – | – | – | CCCC(NC(=O)[C@@H]1Cc2ccc3cc2CN1C(=O)[C@H](C1CCCCC1)NC(=O)CCCCCCO3)C(=O)C(=O)NCC(=O)NCc1ccccc1 (stereo not given in full)
7.68 | 0.27 µM·h | 5.5 µM·h | < 10% | CCCC(NC(=O)[C@@H]1Cc2ccc3cc2CN1C(=O)[C@H](C1CCCCC1)NC(=O)CCCCCCO3)C(=O)C(=O)NCC(=O)N[C@H](C(=O)N(C)C)c1ccccc1 (stereo not given in full) ([Chg][Tic(7-O(CH2)6CO)][X1]G[Phg]-NMe2; lactam N-2)
5.68 | – | – | – | CCCC(NC(=O)[C@@H]1Cc2ccc3cc2CN1C(=O)[C@H](C1CCCCC1)NC(=O)CCCCCCO3)C(=O)C(N)=O (stereo not given in full)
